Assay outcomes: PubChem, The Scripps Research Institute Molecular Screening Center
Rows were chosen to be rich in hits. Some 2.7% of all compounds tested hit in one or more screens of this group.
TCR CD3 inh – human TCR-CD3 binding inhibition; TAMRA-labeled TCR probe fluorescence, biochemical; 0.37% of 360,000 active; inhibition, % at 9.4 µM; AID 651800; in the data active = inhibition above about 19%;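 also: recombinant mutant TCR 2C K166C tagged with TAMRA read by polarization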
ABHD4 inh – ABHD4 (mouse) inhibition, primary FP screen | Q8VD66 | AID 720543 | 0.54% of 370,000 active | inhibition, % at 8.92 µM | purified mABHD4, FP-Rh probe fluorescence polarization;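 active = inhibition exceeding the mean over every tested compound plus 3 SD, cut at about 30% in these data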
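Material: mouse ABHD4 enzyme, wild type; Benchmarks: S159A mutant high control, sample median low control; Buffer or medium: HEPES pH 7.0, NaCl, Pluronic buffer; Signal: fluorescence polarization; Read-out: percent inhibition of probe binding, normalized to plate controls; Timing: pre-incubation 45 min, probe exposure 60 min, at 25 °C; Dosing: 8.92 µM, single dose.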
PRMT1 FP inh – inhibitors of human PRMT1. Q99873. recombinant PRMT1, activity-based probe fluorescence polarization. inhibition, % at 2.79 µM. 1.3% of 370,000 active. AID 652257;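 active = inhibition above about 21% made by adding two undisclosed values, limit read from the data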
HTRA1 inhibitor – blocks human HTRA1 serine peptidase | AID 504803 | Q92743 | recombinant HTRA1, FP-rhodamine activity-based probe, fluorescence polarization | inhibition, % at 5.96 µM | 0.5% of 340,000 active; in the data active = inhibition above about 36%
SIAE primary – blocks human sialic acid acetylesterase; SIAE FP-Rh probe binding, fluorescence polarization; inhibition, % at 9.66 µM; 0.69% of 370,000 active;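 active = inhibition above a cutoff: mean of compounds within the control limits plus 3 SD of those, cut at about 17% in these data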
Target sequence (Q9HAT2 whole entry, looked up): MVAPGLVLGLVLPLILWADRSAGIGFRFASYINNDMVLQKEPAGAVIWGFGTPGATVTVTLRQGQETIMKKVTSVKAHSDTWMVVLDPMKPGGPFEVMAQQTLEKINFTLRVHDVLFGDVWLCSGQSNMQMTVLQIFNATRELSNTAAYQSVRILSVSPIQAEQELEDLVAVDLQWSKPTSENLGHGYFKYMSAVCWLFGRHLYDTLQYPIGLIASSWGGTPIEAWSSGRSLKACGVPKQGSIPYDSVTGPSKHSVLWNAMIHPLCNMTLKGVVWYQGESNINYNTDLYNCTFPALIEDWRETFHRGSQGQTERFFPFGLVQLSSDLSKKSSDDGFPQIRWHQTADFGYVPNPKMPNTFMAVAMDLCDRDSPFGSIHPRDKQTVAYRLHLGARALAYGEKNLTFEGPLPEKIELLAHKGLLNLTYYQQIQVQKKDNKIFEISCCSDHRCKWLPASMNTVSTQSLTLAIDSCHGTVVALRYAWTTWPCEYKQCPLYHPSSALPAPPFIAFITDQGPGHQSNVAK
Large screens that a line does not name were inactive.

FC(F)Oc1ccc(-c2csc(NNC3=NCCCCC3)n2)cc1	PRMT1 FP inh 38.4
CCCCCCCC(=O)N[C@H]1CC[C@@]23CCCN2C(=O)CCC[C@H]3[C@H]1C	none (no result: TCR CD3 inh, HTRA1 inhibitor)
O=C(Cn1c(=O)n(Cc2ccco2)c(=O)c2c3c(sc21)CCCCC3)Nc1ccccc1	PRMT1 FP inh 23.9
CCn1c(Cc2cccs2)nnc1SCC(=O)Nc1ccc2c(c1)OCCO2	none (no result: TCR CD3 inh, HTRA1 inhibitor)
S=c1[nH]nc(-c2cc3c(s2)-c2ccccc2CC3)o1	PRMT1 FP inh 22
O=C(NNc1cc(Br)c(O)c(Br)c1)c1ccccc1	PRMT1 FP inh 22.9
CC(C)CN(/C=N/c1sc2c(c1C#N)CCCCC2)CC(C)C	none
CCOC(=O)c1cccc(NC(=S)NC(=O)c2cccnc2)c1	PRMT1 FP inh 21.6
COc1ccc(N2CCN(CCNS(=O)(=O)c3c(C(C)C)cc(C(C)C)cc3C(C)C)CC2)cc1	none (no result: TCR CD3 inh, HTRA1 inhibitor)
O=C(O)CN1C(=O)/C(=C\c2cccc(OCc3ccccc3)c2)SC1=S	PRMT1 FP inh 30
O=C1CC(CC(=O)N/N=C/c2ccccc2[N+](=O)[O-])=NN1	none
CC(=O)Nc1ccc(SCCN2CC[C@@H](O)CCC2=O)cc1	none
CCCCNC(=O)C1CCCN1C(=O)Nc1cccc(C)c1 (centres undefined)	none (no result: TCR CD3 inh, HTRA1 inhibitor)
Cc1ccc([C@H]2C(C#N)=C(N)Oc3cc(C)oc(=O)c32)o1	PRMT1 FP inh 21.6
COc1cc(NC(=S)N2CCN(c3ccccn3)CC2)c(OC)cc1Cl	PRMT1 FP inh 22
CCCCC(CC)CO (centres undefined)	none
CC(C)(C)c1ccc(C(=O)NCc2nnc(SCC(=O)NC3CCCCC3)o2)cc1	PRMT1 FP inh 21
COc1cc(C2C(C#N)=C(N)N(c3ccc(F)cc3)C3=C2S(=O)(=O)CC3)ccc1O (centres undefined)	PRMT1 FP inh 24.6
CCOC(=O)C1=C(C)N(c2ccc(OC)cc2)C(=O)/C1=C\c1ccc(O)c(OCC)c1	PRMT1 FP inh 31.8
COc1ccc2c3c(cccc13)N(C)N=C2C	PRMT1 FP inh 47.9
Cc1oc(-c2ccccc2F)nc1CSCC(=O)NC1CCCC1	PRMT1 FP inh 24.3
Cc1ccc(S(=O)(=O)N2CC3(O)CN(C(=O)OC(C)C)N(C(=O)OC(C)C)CC3(OC(=O)Nc3cccs3)C2)cc1 (centres undefined)	none
O=C(CSC1CS(=O)(=O)c2cc([N+](=O)[O-])ccc21)NNC(=O)c1ccc(Cl)cc1 (centres undefined)	PRMT1 FP inh 23
CC1CCC(NC(=O)c2nn(C)c3c2CSc2ccccc2-3)CC1 (centres undefined)	PRMT1 FP inh 22.3
CC1CCCCC1N(C)C1CCN(C(=O)CNC(=O)/C=C/c2cccc(Cl)c2)CC1 (centres undefined)	PRMT1 FP inh 22
Cc1cccc(Oc2coc3cc(OC(=O)c4cccs4)ccc3c2=O)c1	HTRA1 inhibitor 68.7
CC(C)OP(=O)(OC(C)C)C1(NS(=O)(=O)c2ccc(Cl)cc2)C=C(Cl)C(=O)C(Cl)=C1	PRMT1 FP inh 29.9
CCCOC(=O)C1C2C=CC3(CN(c4ccc(Cl)c(F)c4)C(=O)C13)O2 (centres undefined)	SIAE primary 49
CC(=O)Nc1cc(-c2ccc(N3CCN(C)CC3)cc2)cn2c(-c3cccc(C(C)=O)c3)cnc12	none (no result: HTRA1 inhibitor)
O=C1CSC(=Nc2ccc(O)cc2)N1c1ccc(O)cc1	none
CCc1ccc(NC(=O)CSc2nccn(-c3ccc4c(c3)OCCO4)c2=O)cc1	PRMT1 FP inh 22
C[C@H](CO)N1C[C@H](C)[C@H](CN(C)C(=O)OCc2ccccc2)OCc2cnnn2CCCC1=O	none
COc1ccccc1NC(=O)/C=C\c1ccco1	none
O=C(Cn1ncc2c1-c1ccccc1OC2)Nc1nc2ccccc2s1	TCR CD3 inh 19
COc1ccc(NCc2cc3cc(OC)ccc3[nH]c2=O)cc1	PRMT1 FP inh 21.3
N#Cc1ccc(C(=O)Oc2coc(CSc3ncccn3)cc2=O)cc1	none (no result: TCR CD3 inh, HTRA1 inhibitor)
CCc1nc(C)ccc1OCC(=O)NCCCN(C)C	SIAE primary 19.8
CSc1nnc(-c2cc3c(s2)-c2ccccc2CC3)o1	none
Nc1sc2c(c1C(=O)NC1CCS(=O)(=O)C1)CCCC2 (centres undefined)	PRMT1 FP inh 23, SIAE primary 22
CN(CCO)c1ccc(C=NNc2ccc([N+](=O)[O-])cc2S(=O)(=O)Nc2ccccc2C(=O)O)cc1	ABHD4 inh 46.1 (no result: HTRA1 inhibitor)
CCOc1cc(C2CC(=O)N3CN(C4CCCCC4)CSC3=C2C#N)ccc1O (centres undefined)	PRMT1 FP inh 32
CN(C(=O)CC(=O)Nc1ccc(Cl)c(Cl)c1)c1ccccc1	none
CCOC(=O)CCN(C(=O)Nc1ccccc1)C1CCCCC1	none
N#CCCN(C(=O)CSc1ccc2c(c1)OCCO2)c1ccccc1	PRMT1 FP inh 22
O=C(O)c1cc(-c2ccc(/C=C3/SC(=S)N(Cc4ccccc4)C3=O)o2)ccc1Cl	none
CC1Oc2cc3oc4c(O)c(O)ccc4c(=O)c3c(O)c2C1(C)C (centres undefined)	HTRA1 inhibitor 71.8 (no result: TCR CD3 inh, ABHD4 inh, PRMT1 FP inh, SIAE primary)
CC(=O)Nc1ccc(NC2=C/C(=N/S(=O)(=O)c3cccs3)c3ccccc3C2=O)cc1	ABHD4 inh 34 (no result: HTRA1 inhibitor)
S=c1nc(-c2cccc(Cl)c2)[nH][nH]1	none
COc1ccc(OC)c(S(=O)(=O)N(C(C)=O)c2ccc3oc(=O)sc3c2)c1	PRMT1 FP inh 53
CON(C)S(=O)(=O)c1cccc(C(=O)NC2CCSc3ccccc32)c1 (centres undefined)	none
CCOC(=O)c1sc(N(Cc2ccccc2)C(=O)CCl)nc1C	PRMT1 FP inh 21.6
CC(C)C(=O)N(c1ccc2oc(=O)sc2c1)S(=O)(=O)c1ccccc1	PRMT1 FP inh 48
CCC/C(O)=C1\C(=O)CC(C)(C)CC1=Nc1ccccc1O	none
Cc1ccc2c(nc3s/c(=C/c4cccs4)c(=O)n32)c1C	none
Cc1ccc(C2=CC(=O)C[C@H](c3ccc(Cl)cc3)C2)cc1	none (no result: TCR CD3 inh, ABHD4 inh, PRMT1 FP inh, SIAE primary)
O=C(NCCCN1CCCCC1)C1CCC(CNS(=O)(=O)c2cccc3nsnc23)CC1 (centres undefined)	none
Cc1[nH]c(=O)[nH]c(=O)c1S(=O)(=O)Nc1ccc(F)cc1Cl	none
Cc1ccc(CNc2ncnc3ccc(-c4ccc(CO)o4)cc23)o1	PRMT1 FP inh 24.7 (no result: HTRA1 inhibitor)
Cc1cc(C(=O)NCc2ccco2)on1	PRMT1 FP inh 24
O=C(Nc1nnc([C@@H]2C[C@H](O)[C@@H](CO)O2)s1)c1cccc(OC(F)(F)F)c1	none (no result: HTRA1 inhibitor)
COc1cccc(C(=O)OCC(=O)NC23CC4CC(CC(C4)C2)C3)c1	none
N#Cc1ncccc1CCc1cccc(Cl)c1	none
CN(C)S(=O)(=O)c1ccc(C(=O)Nc2ccccc2C(=O)NCCCN2CCOCC2)cc1	none
COc1cc(CC2COC(c3ccc(O)c(OC)c3)C2COC(C)=O)ccc1O (centres undefined)	TCR CD3 inh 22.6
O=C1NC(=O)C2(CCCc3c([N+](=O)[O-])cccc32)N1 (centres undefined)	none
CCOC(=O)COc1cc(-n2c(=S)[nH]c3cc(OC)c(OC)cc3c2=O)c(Cl)cc1Cl	none
Cc1cc(Cl)ccc1-c1nc(NC(C)C)nc2ccsc12	none (no result: HTRA1 inhibitor)
CC(=O)Nc1ccc(S(=O)(=O)NCC(=O)N2CCN(S(=O)(=O)c3cccs3)CC2)cc1	PRMT1 FP inh 24.4
